Reference: ChEMBL document CHEMBL2311425, “Histone deacetylase (HDAC) inhibitors with a novel connecting unit linker region reveal a selectivity profile for HDAC4 and HDAC5 with improved activity against chemoresistant cancer cells” (J Med Chem, 2013)

What was measured:
[1] = target: T1, Histone deacetylase 11 (Homo sapiens, UniProt Q96DB2); experiment: Inhibition of human HDAC11 by fluorescence assay
T1 sequence (Q96DB2 whole entry): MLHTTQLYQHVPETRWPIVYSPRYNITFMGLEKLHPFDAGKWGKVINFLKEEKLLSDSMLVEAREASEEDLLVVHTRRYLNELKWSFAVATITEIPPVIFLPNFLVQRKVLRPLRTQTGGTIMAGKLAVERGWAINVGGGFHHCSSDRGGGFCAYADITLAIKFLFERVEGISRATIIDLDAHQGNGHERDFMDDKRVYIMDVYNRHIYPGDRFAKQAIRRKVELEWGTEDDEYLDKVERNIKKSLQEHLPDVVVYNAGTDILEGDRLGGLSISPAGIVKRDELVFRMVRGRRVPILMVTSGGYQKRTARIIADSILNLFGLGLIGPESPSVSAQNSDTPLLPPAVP

[2] = target: T2, Histone deacetylase 8 (Homo sapiens, UniProt Q9BY41); experiment: Inhibition of human HDAC8 by fluorescence assay
T2 sequence (Q9BY41 whole entry): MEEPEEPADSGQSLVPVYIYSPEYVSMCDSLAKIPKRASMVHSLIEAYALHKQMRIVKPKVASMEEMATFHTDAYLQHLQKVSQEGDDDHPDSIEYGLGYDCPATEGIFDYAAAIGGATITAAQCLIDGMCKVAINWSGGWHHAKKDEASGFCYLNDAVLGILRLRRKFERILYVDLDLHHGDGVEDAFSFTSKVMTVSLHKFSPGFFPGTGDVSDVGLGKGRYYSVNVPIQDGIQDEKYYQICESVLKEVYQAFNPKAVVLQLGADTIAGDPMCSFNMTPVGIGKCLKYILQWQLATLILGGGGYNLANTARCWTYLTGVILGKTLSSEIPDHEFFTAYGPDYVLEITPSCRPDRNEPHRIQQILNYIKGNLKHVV

[3] = target: T3, Protein deacetylase HDAC6 (Homo sapiens, UniProt Q9UBN7); experiment: Inhibition of human HDAC6 by fluorescence assay
T3 sequence (Q9UBN7 whole entry): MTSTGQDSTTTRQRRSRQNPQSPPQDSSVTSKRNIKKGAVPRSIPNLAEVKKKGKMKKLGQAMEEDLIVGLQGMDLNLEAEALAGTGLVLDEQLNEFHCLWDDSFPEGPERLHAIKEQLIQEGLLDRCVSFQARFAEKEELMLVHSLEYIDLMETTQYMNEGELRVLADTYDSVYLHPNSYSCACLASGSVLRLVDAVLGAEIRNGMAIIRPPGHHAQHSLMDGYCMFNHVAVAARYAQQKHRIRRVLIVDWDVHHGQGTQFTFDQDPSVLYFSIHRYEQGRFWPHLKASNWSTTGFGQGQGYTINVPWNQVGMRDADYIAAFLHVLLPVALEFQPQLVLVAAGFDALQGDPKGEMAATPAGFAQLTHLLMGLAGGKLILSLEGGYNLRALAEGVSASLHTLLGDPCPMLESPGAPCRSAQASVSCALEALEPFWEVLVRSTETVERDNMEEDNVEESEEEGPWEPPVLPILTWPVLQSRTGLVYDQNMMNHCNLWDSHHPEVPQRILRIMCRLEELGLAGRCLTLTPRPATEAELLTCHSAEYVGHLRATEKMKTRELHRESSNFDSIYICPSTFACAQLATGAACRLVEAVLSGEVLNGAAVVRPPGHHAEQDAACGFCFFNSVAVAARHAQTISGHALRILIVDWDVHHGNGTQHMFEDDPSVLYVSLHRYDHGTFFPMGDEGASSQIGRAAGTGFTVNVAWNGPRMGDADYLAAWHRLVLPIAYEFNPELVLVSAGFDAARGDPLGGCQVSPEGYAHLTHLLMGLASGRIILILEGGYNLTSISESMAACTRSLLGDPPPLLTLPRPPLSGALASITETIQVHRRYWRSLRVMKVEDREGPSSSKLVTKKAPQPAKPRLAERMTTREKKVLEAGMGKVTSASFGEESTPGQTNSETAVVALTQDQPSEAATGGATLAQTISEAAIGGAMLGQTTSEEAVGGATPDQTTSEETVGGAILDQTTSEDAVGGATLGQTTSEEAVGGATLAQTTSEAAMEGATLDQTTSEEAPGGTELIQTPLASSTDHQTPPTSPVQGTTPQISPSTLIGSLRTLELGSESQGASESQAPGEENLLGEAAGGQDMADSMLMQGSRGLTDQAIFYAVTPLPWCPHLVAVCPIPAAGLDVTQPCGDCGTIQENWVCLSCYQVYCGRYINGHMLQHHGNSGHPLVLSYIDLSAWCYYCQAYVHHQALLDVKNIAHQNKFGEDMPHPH

[4] = target: Histone deacetylase 5 (Homo sapiens, UniProt Q9UQL6); experiment: Inhibition of human HDAC5 by fluorescence assay
[5] = target: Histone deacetylase 4 (Homo sapiens, UniProt P56524); experiment: Inhibition of human HDAC4 by fluorescence assay
[6] = target: Histone deacetylase 2 (Homo sapiens, UniProt Q92769); experiment: Inhibition of human HDAC2 by fluorescence assay
[7] = target: Histone deacetylase 1 (Homo sapiens, UniProt Q13547); experiment: Inhibition of human HDAC1 by fluorescence assay
[8] = target: Histone deacetylase; experiment: Inhibition of HDAC in cisplatin resistant human KYSE-510 cells after 18 hrs by fluorescence assay; assay type: cell-based
[9] = target: Histone deacetylase; experiment: Inhibition of HDAC in cisplatin sensitive human KYSE-510 cells after 18 hrs by fluorescence assay; assay type: cell-based
[10] = target: Histone deacetylase; experiment: Inhibition of HDAC in cisplatin resistant human CAL27 cells after 18 hrs by fluorescence assay; assay type: cell-based; settings: cal-27
[11] = target: Histone deacetylase; experiment: Inhibition of HDAC in cisplatin sensitive human CAL27 cells after 18 hrs by fluorescence assay; assay type: cell-based; settings: cal-27
[12] = target: Histone deacetylase; experiment: Inhibition of HDAC in cisplatin resistant human MDA-MB-231 cells after 18 hrs by fluorescence assay; assay type: cell-based
[13] = target: Histone deacetylase; experiment: Inhibition of HDAC in cisplatin sensitive human MDA-MB-231 cells after 18 hrs by fluorescence assay; assay type: cell-based
[14] = system: KYSE-510; experiment: Cytotoxicity against cisplatin sensitive human KYSE-510 cells after 72 hrs by MTT assay; assay type: functional, cell-based; settings: KYSE-510, 72 h
[15] = system: KYSE-510; experiment: Cytotoxicity against cisplatin resistant human KYSE-510 cells after 72 hrs by MTT assay; assay type: functional, cell-based; settings: KYSE-510, 72 h
[16] = system: CAL-27; experiment: Cytotoxicity against cisplatin resistant human CAL27 cells after 72 hrs by MTT assay; assay type: functional, cell-based; settings: CAL-27, 72 h
[17] = system: CAL-27; experiment: Cytotoxicity against cisplatin sensitive human CAL27 cells after 72 hrs by MTT assay; assay type: functional, cell-based; settings: CAL-27, 72 h
[18] = system: MDA-MB-231; experiment: Cytotoxicity against cisplatin resistant human MDA-MB-231 cells after 72 hrs by MTT assay; assay type: functional, cell-based; settings: MDA-MB-231, 72 h
[19] = system: MDA-MB-231; experiment: Cytotoxicity against cisplatin sensitive human MDA-MB-231 cells after 72 hrs by MTT assay; assay type: functional, cell-based; settings: MDA-MB-231, 72 h
How it was run: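 MDA-MB-231 (parental), 10 000 cells/well, in DMEM with 15% FCS at 37 °C, 5% CO2. Compounds added 24 h after seeding for 72 h. MTT (5 mg/mL in PBS) was added, formazan dissolved in DMSO, absorbance read at 544 and 690 nm. IC50 from four-parameter logistic fit of ≥3 experiments in triplicate.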

[20] = target: Histone deacetylase; experiment: Inhibition of HDAC in cisplatin resistant human A2780 cells after 18 hrs by fluorescence assay; assay type: cell-based
[21] = target: Histone deacetylase; experiment: Inhibition of HDAC in human A2780 cells after 18 hrs by fluorescence assay; assay type: cell-based
[22] = system: A2780; experiment: Cytotoxicity against human A2780 cells after 72 hrs by MTT assay; assay type: functional, cell-based; settings: A2780, 72 h
[23] = system: A2780 CisR (Homo sapiens); experiment: cells; settings: 72 h

Histone deacetylase 2, sequence (Q92769 whole entry): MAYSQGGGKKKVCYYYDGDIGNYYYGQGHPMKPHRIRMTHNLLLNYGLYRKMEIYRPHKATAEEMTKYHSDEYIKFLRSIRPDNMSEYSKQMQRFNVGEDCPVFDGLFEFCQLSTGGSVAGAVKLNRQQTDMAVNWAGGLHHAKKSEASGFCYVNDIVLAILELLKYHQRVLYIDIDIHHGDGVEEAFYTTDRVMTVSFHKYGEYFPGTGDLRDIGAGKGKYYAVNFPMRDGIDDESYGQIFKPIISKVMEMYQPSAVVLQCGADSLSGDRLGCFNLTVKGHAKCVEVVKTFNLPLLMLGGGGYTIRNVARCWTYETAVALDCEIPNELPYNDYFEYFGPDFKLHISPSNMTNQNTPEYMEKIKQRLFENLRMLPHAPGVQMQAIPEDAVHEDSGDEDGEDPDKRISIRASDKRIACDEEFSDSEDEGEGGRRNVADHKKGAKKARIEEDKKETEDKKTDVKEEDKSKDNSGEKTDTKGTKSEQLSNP
Histone deacetylase 4, sequence (P56524 whole entry): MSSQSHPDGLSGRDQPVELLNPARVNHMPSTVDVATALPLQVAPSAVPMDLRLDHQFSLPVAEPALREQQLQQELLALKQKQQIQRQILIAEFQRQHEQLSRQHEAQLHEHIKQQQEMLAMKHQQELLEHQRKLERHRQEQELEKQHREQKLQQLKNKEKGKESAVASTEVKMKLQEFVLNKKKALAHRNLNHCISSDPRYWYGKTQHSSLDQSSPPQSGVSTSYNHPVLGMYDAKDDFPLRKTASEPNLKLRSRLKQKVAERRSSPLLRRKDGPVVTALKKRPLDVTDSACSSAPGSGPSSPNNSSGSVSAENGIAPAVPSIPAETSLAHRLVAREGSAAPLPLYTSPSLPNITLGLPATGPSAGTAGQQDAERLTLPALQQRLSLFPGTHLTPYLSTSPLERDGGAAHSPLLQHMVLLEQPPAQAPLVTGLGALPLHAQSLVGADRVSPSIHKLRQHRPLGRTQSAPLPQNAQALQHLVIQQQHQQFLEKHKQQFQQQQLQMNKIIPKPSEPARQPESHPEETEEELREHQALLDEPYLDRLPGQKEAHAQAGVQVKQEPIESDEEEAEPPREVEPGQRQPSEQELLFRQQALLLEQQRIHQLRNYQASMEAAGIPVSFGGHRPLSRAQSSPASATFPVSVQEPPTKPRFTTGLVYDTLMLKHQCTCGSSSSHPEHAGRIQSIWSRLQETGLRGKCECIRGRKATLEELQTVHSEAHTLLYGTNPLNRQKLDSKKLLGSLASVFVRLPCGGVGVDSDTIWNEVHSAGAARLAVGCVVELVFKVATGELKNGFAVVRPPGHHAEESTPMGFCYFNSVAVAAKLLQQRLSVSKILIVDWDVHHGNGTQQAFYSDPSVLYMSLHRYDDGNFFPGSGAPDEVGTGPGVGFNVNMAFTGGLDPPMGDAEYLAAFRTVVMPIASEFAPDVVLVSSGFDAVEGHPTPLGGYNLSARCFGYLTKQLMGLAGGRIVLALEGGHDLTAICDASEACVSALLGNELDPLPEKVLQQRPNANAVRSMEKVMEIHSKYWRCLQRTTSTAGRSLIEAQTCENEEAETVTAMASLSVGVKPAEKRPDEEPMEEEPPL
Histone deacetylase 5, sequence (Q9UQL6 whole entry): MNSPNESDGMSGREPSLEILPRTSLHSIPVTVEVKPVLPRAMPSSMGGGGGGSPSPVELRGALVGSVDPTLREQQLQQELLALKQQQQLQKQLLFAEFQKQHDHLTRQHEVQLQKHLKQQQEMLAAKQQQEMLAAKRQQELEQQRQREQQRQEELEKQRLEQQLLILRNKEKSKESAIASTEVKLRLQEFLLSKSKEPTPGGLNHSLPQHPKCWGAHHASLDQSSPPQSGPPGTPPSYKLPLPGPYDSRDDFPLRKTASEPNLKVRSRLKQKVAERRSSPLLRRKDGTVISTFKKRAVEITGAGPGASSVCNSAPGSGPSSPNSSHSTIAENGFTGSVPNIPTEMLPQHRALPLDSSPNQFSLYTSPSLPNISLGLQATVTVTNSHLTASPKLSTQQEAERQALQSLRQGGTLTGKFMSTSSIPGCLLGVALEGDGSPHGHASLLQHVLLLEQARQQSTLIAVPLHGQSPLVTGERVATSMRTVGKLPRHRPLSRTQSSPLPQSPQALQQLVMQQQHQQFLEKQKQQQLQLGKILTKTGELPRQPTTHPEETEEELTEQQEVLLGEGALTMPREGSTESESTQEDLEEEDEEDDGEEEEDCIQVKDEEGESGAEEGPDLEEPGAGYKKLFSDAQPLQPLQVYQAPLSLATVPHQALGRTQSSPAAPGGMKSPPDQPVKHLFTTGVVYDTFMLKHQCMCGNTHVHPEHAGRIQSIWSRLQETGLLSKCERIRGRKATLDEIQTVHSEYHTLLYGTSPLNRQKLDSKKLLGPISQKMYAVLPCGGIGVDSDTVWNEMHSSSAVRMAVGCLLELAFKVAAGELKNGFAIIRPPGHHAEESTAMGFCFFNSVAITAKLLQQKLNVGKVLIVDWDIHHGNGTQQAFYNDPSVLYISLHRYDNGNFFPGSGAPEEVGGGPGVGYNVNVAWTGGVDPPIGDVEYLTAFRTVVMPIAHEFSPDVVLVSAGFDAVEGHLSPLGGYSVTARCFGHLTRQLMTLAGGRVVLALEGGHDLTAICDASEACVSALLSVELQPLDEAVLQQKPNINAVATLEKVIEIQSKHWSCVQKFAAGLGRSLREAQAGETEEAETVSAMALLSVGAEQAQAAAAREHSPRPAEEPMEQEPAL
Histone deacetylase 1, sequence (Q13547 whole entry): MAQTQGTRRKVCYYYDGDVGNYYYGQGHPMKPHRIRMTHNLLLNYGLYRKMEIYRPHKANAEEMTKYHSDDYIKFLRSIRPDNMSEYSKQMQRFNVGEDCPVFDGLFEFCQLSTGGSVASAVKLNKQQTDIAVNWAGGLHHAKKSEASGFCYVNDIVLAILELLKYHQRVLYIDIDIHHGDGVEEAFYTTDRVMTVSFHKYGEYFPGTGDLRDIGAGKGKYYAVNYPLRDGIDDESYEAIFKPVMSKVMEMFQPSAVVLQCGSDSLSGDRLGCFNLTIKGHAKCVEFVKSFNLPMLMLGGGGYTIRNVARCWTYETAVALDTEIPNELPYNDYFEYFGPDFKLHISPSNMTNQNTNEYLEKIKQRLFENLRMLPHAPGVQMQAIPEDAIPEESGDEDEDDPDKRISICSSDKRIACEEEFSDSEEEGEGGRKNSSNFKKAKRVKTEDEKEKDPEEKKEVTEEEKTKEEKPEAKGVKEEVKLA

- IC50 [1]: 0.997 µM
- IC50 [2]: 0.833 µM
- IC50 [3]: 0.0181 µM
- IC50 [4]: 0.0334 µM
- IC50 [5]: 0.0826 µM
- IC50 [6]: 0.944 µM
- IC50 [7]: 0.32 µM
- IC50 [8]: 1.1 µM
- IC50 [9]: 2.82 µM
- IC50 [10]: 0.91 µM
- IC50 [11]: 1.1 µM
- IC50 [12]: 1.66 µM
- IC50 [13]: 1.57 µM
- IC50 [20]: 0.88 µM
- IC50 [21]: 1.61 µM
- IC50 [23]: 1.78 µM
SMILES: Cc1ccc(C(=O)NOCCCCCC(=O)NO)cc1C
- IC50 [14]: 10 µM
- IC50 [15]: 9.46 µM
- IC50 [16]: 4.31 µM
- IC50 [17]: 2.9 µM
- IC50 [18]: 3.77 µM
- IC50 [19]: 2.77 µM
- IC50 [22]: 1.54 µM
